From ChEMBL document CHEMBL1149415, “Discovery and structure-activity relationship of antagonists of B-cell lymphoma 2 family proteins with chemopotentiation activity in vitro and in vivo” (J Med Chem, 2006) come the findings set out here.

Each structure is given as a SMILES string.

For assay [1], the target named is Apoptosis regulator Bcl-2 (Homo sapiens, UniProt P10415). In words: Binding affinity to Bcl2 by fluorescence polarization assay. For orientation: Fluorescence polarisation rises when a labelled molecule tumbles more slowly, as on binding a larger partner.
In assay [2] the target is T1, Bcl-2-like protein 1 (Homo sapiens, UniProt Q07817). In words: Binding affinity to Bcl-XL by fluorescence polarization assay.
The target in assay [3] is T1, Bcl-2-like protein 1. In words: Binding affinity to Bcl-XL in 1% human serum by fluorescence polarization assay.
Assay [4] concerns the target T1, Bcl-2-like protein 1. In words: Activity towards mouse FL5.12 cell line transfected with Bcl-XL in presence of 3% fetal bovine serum. The assay is classed as functional. Put shortly:
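Bcl-XL-transfected murine FL5.12 (IL-3 dependent) grown in RPMI with 10% FBS and WEHI-3B conditioned medium as the IL-3 source. Switched to IL-3-depleted, FBS-free medium for 2 days. Then placed in gelatin assay medium (3.4 mg/mL bovine gelatin) or 3% FBS assay medium. Serial compound dilutions added for 24 h. Viability read by MTS or CellTiter-Glo; duplicate values per determination; EC50.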

Assay [5] has as its target T1, Bcl-2-like protein 1. In words: Binding affinity to Bcl-XL in 10% human serum by fluorescence polarization assay. A digest of the protocol: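 Competitive fluorescence polarization: serial compound dilutions compete with 30 nM f-Bad peptide (FITC-labelled) for 60 nM Bcl-XL. Human serum at 10% added to the assay buffer. Duplicate values per determination; Ki calculated.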

Chain of Apoptosis regulator Bcl-2 (P10415 whole entry): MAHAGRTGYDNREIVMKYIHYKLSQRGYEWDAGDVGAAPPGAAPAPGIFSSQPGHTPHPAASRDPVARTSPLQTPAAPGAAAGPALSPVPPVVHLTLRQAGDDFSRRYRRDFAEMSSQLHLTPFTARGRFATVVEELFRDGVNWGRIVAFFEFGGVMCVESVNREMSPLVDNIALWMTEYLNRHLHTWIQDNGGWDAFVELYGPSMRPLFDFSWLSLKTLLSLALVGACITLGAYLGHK
T1 sequence (Q07817 whole entry): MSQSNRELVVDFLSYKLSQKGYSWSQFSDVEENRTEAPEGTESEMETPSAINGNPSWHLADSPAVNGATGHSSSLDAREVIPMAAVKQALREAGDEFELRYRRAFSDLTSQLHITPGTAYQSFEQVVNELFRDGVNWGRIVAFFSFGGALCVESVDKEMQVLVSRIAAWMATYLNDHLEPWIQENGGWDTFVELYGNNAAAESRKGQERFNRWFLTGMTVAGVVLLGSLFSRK

Usually Ki stands for the equilibrium dissociation constant of an inhibitor or competing ligand from its target. High values mean a looser hold on the target, low ones a stronger hold on the target. Consider `CC1(C)CCN(c2ccc(C(=O)NS(=O)(=O)c3ccc(NCCSc4ccccc4)c([N+](=O)[O-])c3)cc2)CC1`, for which the inhibition constant Ki came out at 192 nM in assay [1], 19 nM on Bcl-2-like protein 1 [2] and 652 nM at Bcl-2-like protein 1 [3].
On the same counts, the results for `CC(C)(C)OC(=O)N1CCN(c2ccc(C(=O)NS(=O)(=O)c3ccc(NCCSc4ccccc4)c([N+](=O)[O-])c3)cc2)CC1` are 2880 nM, 396 nM and 3350 nM.
Turning to `COc1cc(CCN(C)C)ccc1-c1ccc(C(=O)NS(=O)(=O)c2ccc(NCCSc3ccccc3)c([N+](=O)[O-])c2)cc1`, the inhibition constant Ki in assay [1] turned out to be 3260 nM; on Bcl-2-like protein 1 [2], 665 nM; at Bcl-2-like protein 1 [3], 998 nM.
On the same counts, the results for `COc1cc(CN(C)C)ccc1-c1ccc(C(=O)NS(=O)(=O)c2ccc(NCCSc3ccccc3)c([N+](=O)[O-])c2)cc1` are 4570 nM, 426 nM and 1000 nM.
The EC50 is the concentration giving half of the maximal effect. `COc1cc(CCCN2CCOCC2)ccc1-c1ccc(C(=O)NS(=O)(=O)c2ccc(N[C@H](CCCN(C)C)CSc3ccccc3)c([N+](=O)[O-])c2)cc1`: the figures for the Ki (in assay [1]; on Bcl-2-like protein 1 [2]; at Bcl-2-like protein 1 [3]) were 317 nM, 0.9 nM and 71 nM, respectively. Further, on Bcl-2-like protein 1 [4], the concentration giving a half-maximal response (EC50) was found to be 8600 nM.
On to `CC(=O)N1CCN(c2ccc(C(=O)NS(=O)(=O)c3ccc(NCCSc4ccccc4)c([N+](=O)[O-])c3)cc2)CC1`, for which the inhibitory constant (Ki) in assay [1] is greater than 10000 nM; on Bcl-2-like protein 1 [2] it was 894 nM; on Bcl-2-like protein 1 [3] it was 2970 nM.
As for `CN(C)CC[C@@H](CSc1ccccc1)Nc1ccc(S(=O)(=O)NC(=O)c2ccc(N3CCC(C)(C)CC3)cc2)cc1[N+](=O)[O-]`, the values for the inhibitory constant (Ki) (in assay [1]; at Bcl-2-like protein 1 [2]; at Bcl-2-like protein 1 [3]) were 1260 nM, 252 nM and 3850 nM, respectively. Moreover, the concentration for a half-maximal effect (EC50) on Bcl-2-like protein 1 [4] is 16100 nM.
For the compound `COc1cc(CCCN2CCOCC2)ccc1-c1ccc(C(=O)NS(=O)(=O)c2ccc(N[C@H](CCCCN)CSc3ccccc3)c([N+](=O)[O-])c2)cc1`, the Ki in assay [1] was found to be 70 nM; on Bcl-2-like protein 1 [2], 0.8 nM; on Bcl-2-like protein 1 [3], 29.6 nM. Moreover, on Bcl-2-like protein 1 [4], the 50% effective concentration (EC50) was found to be 9000 nM.
In the case of `CC1(C)CCN(c2ccc(C(=O)NS(=O)(=O)c3ccc(N[C@@H](CCN4CCOCC4)CSc4ccccc4)c([N+](=O)[O-])c3)cc2)CC1`, the Ki stood at 732 nM in assay [1], 75 nM on Bcl-2-like protein 1 [2] and 6050 nM on Bcl-2-like protein 1 [3]. Also, the concentration giving a half-maximal response (EC50) on Bcl-2-like protein 1 [4] was determined as 9310 nM.
In the case of `CN(C)C(=O)C[C@H](CSc1ccccc1)Nc1ccc(S(=O)(=O)NC(=O)c2ccc(N3CCC(C)(C)CC3)cc2)cc1[N+](=O)[O-]`, the inhibitory constant (Ki) worked out at 75 nM in assay [1], 3.1 nM at Bcl-2-like protein 1 [2] and 1790 nM at Bcl-2-like protein 1 [3]. Besides, the concentration for a half-maximal effect (EC50) at Bcl-2-like protein 1 [4] amounted to 15000 nM.
In the same order, the values of `CC1(C)CCN(c2ccc(C(=O)NS(=O)(=O)c3ccc(N[C@H](CCN4CCOCC4)CSc4ccccc4)c([N+](=O)[O-])c3)cc2)CC1` are 55 nM, 1.1 nM, greater than 10000 nM and 7000 nM.
Regarding `O=C(NS(=O)(=O)c1ccc(NCCSc2ccccc2)c([N+](=O)[O-])c1)c1ccc(N2CCOCC2)cc1`, the Ki in assay [1] was greater than 10000 nM; at Bcl-2-like protein 1 [2] it was 1080 nM; at Bcl-2-like protein 1 [3], greater than 10000 nM.
Take `COc1cc(CCCO)ccc1-c1ccc(C(=O)NS(=O)(=O)c2ccc(NCCSc3ccccc3)c([N+](=O)[O-])c2)cc1`: the Ki in assay [1] turned out to be 721 nM; at Bcl-2-like protein 1 [2], 21.5 nM; at Bcl-2-like protein 1 [3], 2960 nM.
Turning to `CC1(C)CCN(c2ccc(C(=O)NS(=O)(=O)c3ccc(N[C@H](CCCCN)CSc4ccccc4)c([N+](=O)[O-])c3)cc2)CC1`, the inhibitory constant (Ki) in assay [1] turned out to be 231 nM; at Bcl-2-like protein 1 [2], 1 nM; on Bcl-2-like protein 1 [3] it was 256 nM. The EC50 on Bcl-2-like protein 1 [4] turned out to be 20800 nM.
In the same order, the values of `CN(C)CCCC[C@H](CSc1ccccc1)Nc1ccc(S(=O)(=O)NC(=O)c2ccc(N3CCC(C)(C)CC3)cc2)cc1[N+](=O)[O-]` are 73 nM, 1.2 nM, 174 nM and 3890 nM.
On the same counts, the results for `COc1cc(CCCN2CCOCC2)ccc1-c1ccc(C(=O)NS(=O)(=O)c2ccc(N[C@H](CCCCN(C)C)CSc3ccccc3)c([N+](=O)[O-])c2)cc1` are 58.8 nM, less than 0.5 nM, 215 nM and 6000 nM.
Turning to `COc1cc(CC(=O)N(C)C)ccc1-c1ccc(C(=O)NS(=O)(=O)c2ccc(NCCSc3ccccc3)c([N+](=O)[O-])c2)cc1`, the Ki in assay [1] was greater than 10000 nM; at Bcl-2-like protein 1 [2], 251 nM; at Bcl-2-like protein 1 [3], greater than 10000 nM.
As for `COc1cc(C(=O)N(C)C)ccc1-c1ccc(C(=O)NS(=O)(=O)c2ccc(NCCSc3ccccc3)c([N+](=O)[O-])c2)cc1`, the Ki was 1980 nM in assay [1], 471 nM at Bcl-2-like protein 1 [2] and greater than 10000 nM on Bcl-2-like protein 1 [3].
On to `COc1cc(CCCN2CCOCC2)ccc1-c1ccc(C(=O)NS(=O)(=O)c2ccc(N[C@@H](CSc3ccccc3)CC(=O)N(C)C)c([N+](=O)[O-])c2)cc1`, for which the Ki stood at 121 nM in assay [1], 1.7 nM on Bcl-2-like protein 1 [2] and 1000 nM on Bcl-2-like protein 1 [3]. In addition, the EC50 on Bcl-2-like protein 1 [4] was 7630 nM.
With `CN(C)C(=O)N1CCN(c2ccc(C(=O)NS(=O)(=O)c3ccc(NCCSc4ccccc4)c([N+](=O)[O-])c3)cc2)CC1`, the results for the inhibition constant Ki (in assay [1]; at Bcl-2-like protein 1 [2]; on Bcl-2-like protein 1 [3]) were 3540 nM, 294 nM and 869 nM, respectively.
As to `COc1cc(CCCN(C)C)ccc1-c1ccc(C(=O)NS(=O)(=O)c2ccc(NCCSc3ccccc3)c([N+](=O)[O-])c2)cc1`, the inhibitory constant (Ki) in assay [1] came out at 1230 nM; on Bcl-2-like protein 1 [2], 106 nM; at Bcl-2-like protein 1 [3] it was 730 nM; at Bcl-2-like protein 1 [5] it was 5660 nM.
With `CN(C)CCC[C@H](CSc1ccccc1)Nc1ccc(S(=O)(=O)NC(=O)c2ccc(N3CCC(C)(C)CC3)cc2)cc1[N+](=O)[O-]`, the inhibitory constant (Ki) in assay [1] amounted to 92.1 nM; on Bcl-2-like protein 1 [2] it was 2.6 nM; at Bcl-2-like protein 1 [3], 728 nM. Further, the concentration for a half-maximal effect (EC50) on Bcl-2-like protein 1 [4] was determined as 14100 nM.
As to `O=C(NS(=O)(=O)c1ccc(NCCSc2ccccc2)c([N+](=O)[O-])c1)c1ccc(N2CCNCC2)cc1`, the inhibition constant (Ki) on Bcl-2-like protein 1 [2] is 2520 nM; on Bcl-2-like protein 1 [3], greater than 10000 nM.
On to `COc1cc(CCCN2CCOCC2)ccc1-c1ccc(C(=O)NS(=O)(=O)c2ccc(N[C@@H](CCN(C)C)CSc3ccccc3)c([N+](=O)[O-])c2)cc1`, for which the Ki in assay [1] worked out at 2160 nM; at Bcl-2-like protein 1 [2], 250 nM; at Bcl-2-like protein 1 [3], 1140 nM. Also, at Bcl-2-like protein 1 [4], the EC50 is 59200 nM.
Consider `COc1cc(CCC(=O)N(C)C)ccc1-c1ccc(C(=O)NS(=O)(=O)c2ccc(NCCSc3ccccc3)c([N+](=O)[O-])c2)cc1`, for which the Ki amounted to 400 nM in assay [1], 38.9 nM at Bcl-2-like protein 1 [2] and 1000 nM on Bcl-2-like protein 1 [3].
Turning to `COc1cc(CCCN2CCOCC2)ccc1-c1ccc(C(=O)NS(=O)(=O)c2ccc(NCCSc3ccccc3)c([N+](=O)[O-])c2)cc1`, the Ki was determined as 402 nM in assay [1], 10.4 nM at Bcl-2-like protein 1 [2], 580 nM on Bcl-2-like protein 1 [3] and 4300 nM on Bcl-2-like protein 1 [5].
Take `COc1cc(CCCN2CCOCC2)ccc1-c1ccc(C(=O)NS(=O)(=O)c2ccc(N[C@H](CCN3CCOCC3)CSc3ccccc3)c([N+](=O)[O-])c2)cc1`: the Ki was 165 nM in assay [1], less than 0.5 nM at Bcl-2-like protein 1 [2] and greater than 10000 nM on Bcl-2-like protein 1 [3]. For the same compound, at Bcl-2-like protein 1 [4], the EC50 came out at 2110 nM.
Regarding `COc1cc(CCC(=O)N2CCOCC2)ccc1-c1ccc(C(=O)NS(=O)(=O)c2ccc(NCCSc3ccccc3)c([N+](=O)[O-])c2)cc1`, the Ki in assay [1] was determined as 366 nM; at Bcl-2-like protein 1 [2], 57.9 nM; at Bcl-2-like protein 1 [3], 790 nM.
